According to ChEMBL document CHEMBL2177098, “Synthesis and evaluation of novel ¹⁸F labeled 2-pyridinylbenzoxazole and 2-pyridinylbenzothiazole derivatives as ligands for positron emission tomography (PET) imaging of β-amyloid plaques” (J Med Chem, 2012):
Calls of active or inactive are those of the source. The rule behind the calls is not given here.

Legend:
[1] = biological target: Amyloid-beta precursor protein (Homo sapiens) (UniProt P05067); test: Binding affinity to amyloid beta plaques in Alzheimer patient brain at 370 KBq/100 ul after 1 hr by autoradiographic analysis; details: tested as the 18F-labelled form
[2] = Displacement of [125I]-IMPY from amyloid beta (1 to 42) fibrils after 2 hrs by gamma-counting analysis
Summary of the method: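 Competition binding with aggregated Aβ1-42 fibrils and [125I]IMPY (60000−100000 cpm/100 μL) in 0.05% BSA (1 mL total); inhibitors 10⁻⁴−10^−8.5 M in ethanol. Incubated 37 °C for 2 h, then GF/B vacuum filtration with PBS (0.02 M, pH 7.4) washes and γ counting. Three repeats; IC50 converted to Ki by Cheng−Prusoff.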

[3] = species on record: Mus musculus; test: Binding affinity to amyloid beta plaques in transgenic C57BL6 mouse cortex expressing APP Swedish mutant/PSEN1 at 370 KBq/100 ul after 1 hr by autoradiographic analysis; details: tested as the 18F-labelled form
Summary of the method: (§1)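 Paraffin brain sections from 12-month-old Tg mice (C57BL6, APPswe/PSEN1) and age-matched controls, deparaffinized through xylene and graded ethanol, then PBS (0.2 M, pH 7.4) 30 min. Incubated with 18F tracer (370 KBq per 100 μL) 1 h at room temperature, washed in 40% EtOH, rinsed in water, then phosphor plate exposure 2 h. The same sections were afterwards stained with 0.125% thioflavin S in 10% EtOH for 3 min and washed in 40% EtOH.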

[4] = species on record: Mus musculus; test: Binding affinity to amyloid beta plaques in transgenic C57BL6 mouse hippocampus expressing APP Swedish mutant/PSEN1 at 370 KBq/100 ul after 1 hr by autoradiographic analysis; format: tissue-based; details: tested as the 18F-labelled form; summary of the method: as §1
[5] = species on record: Mus musculus; test: Binding affinity to amyloid beta plaques in transgenic C57BL6 mouse cortex expressing APP Swedish mutant/PSEN1 at 370 KBq/100 ul after 1 hr by thioflavinS-staining method; details: tested as the 18F-labelled form; summary of the method: as §1
[6] = species on record: Mus musculus; test: Binding affinity to amyloid beta plaques in transgenic C57BL6 mouse hippocampus expressing APP Swedish mutant/PSEN1 at 370 KBq/100 ul after 1 hr by thioflavinS-staining method; format: tissue-based; details: tested as the 18F-labelled form; summary of the method: as §1
[7] = test system: Mus musculus; test: Binding affinity to amyloid beta plaques in transgenic C57BL6 mouse cortex expressing APP Swedish mutant/PSEN1 at 19.2 MBq, iv after 30 mins by thioflavinS-staining method; format: functional, organism-based; details: 19.2 M, tested as the 18F-labelled form
[8] = test system: Mus musculus; test: Binding affinity to amyloid beta plaques in transgenic C57BL6 mouse cortex expressing APP Swedish mutant/PSEN1 at 19.2 MBq, iv after 30 mins by autoradiographic analysis; format: functional, organism-based; details: 19.2 M, tested as the 18F-labelled form
Summary of the method: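 Ex vivo: Tg mouse (C57BL6, APPswe/PSEN1) given 19.2 MBq tracer in saline via tail vein; decapitated 30 min later. Brain frozen in liquid nitrogen, 20 μm sections cut and exposed to a phosphor plate for 5 h.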

Amyloid-beta precursor protein (Homo sapiens), sequence (P05067 whole entry): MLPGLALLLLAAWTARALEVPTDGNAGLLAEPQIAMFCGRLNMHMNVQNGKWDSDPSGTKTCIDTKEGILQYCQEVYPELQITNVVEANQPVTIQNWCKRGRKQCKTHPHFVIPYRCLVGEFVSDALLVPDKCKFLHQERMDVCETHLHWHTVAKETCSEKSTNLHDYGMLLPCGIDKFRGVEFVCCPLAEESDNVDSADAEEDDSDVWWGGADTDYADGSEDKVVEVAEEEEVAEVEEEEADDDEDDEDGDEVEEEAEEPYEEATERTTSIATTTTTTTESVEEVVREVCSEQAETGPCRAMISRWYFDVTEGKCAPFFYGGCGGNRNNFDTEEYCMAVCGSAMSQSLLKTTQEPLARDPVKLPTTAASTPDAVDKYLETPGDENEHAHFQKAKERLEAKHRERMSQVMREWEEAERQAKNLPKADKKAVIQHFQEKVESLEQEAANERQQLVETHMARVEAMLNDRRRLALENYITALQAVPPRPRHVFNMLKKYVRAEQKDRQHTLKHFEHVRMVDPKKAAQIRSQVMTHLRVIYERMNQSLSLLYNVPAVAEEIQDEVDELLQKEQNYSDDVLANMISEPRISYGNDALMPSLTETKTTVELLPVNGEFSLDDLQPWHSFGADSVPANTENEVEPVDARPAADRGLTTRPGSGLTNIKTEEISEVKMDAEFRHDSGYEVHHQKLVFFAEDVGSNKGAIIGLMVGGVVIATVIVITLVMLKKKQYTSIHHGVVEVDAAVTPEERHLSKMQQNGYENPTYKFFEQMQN

- Activity [1]: Active
- Ki [2]: 8 nM
- Activity [3]: Active
- Activity [4]: Active
- Activity [5]: Active
- Activity [6]: Active
- Activity [7]: Active
- Activity [8]: Active
SMILES: CNc1ccc(-c2nc3cc(OCCF)ccc3o2)cn1
